Test results from ChEMBL document CHEMBL5380847, “Expanding the Paradigm of Structure-Based Drug Design: Molecular Dynamics Simulations Support the Development of New Pyridine-Based Protein Kinase C-Targeted Agonists” (J Med Chem, 2023).
Activity calls are given as the source filed them. The rule behind the calls is not given here.

Tests used:
[1] = biological target: Protein kinase C alpha type (Homo sapiens) (UniProt P17252); experiment: Displacement of [3H]-PDBu-from full length human recombinant PKCalpha expressed in baculovirus infected Sf9 cells at 1 to 30 uM incubated for 10 mins by microbeta liquid scintillation counter analysis; settings: dose 1-30 µM
DU-145 = experiment: Anticancer activity against human DU-145 cells assessed as reduction in cell viability at 0.03 to 30 uM measured after 24 hrs by MTT assay; format: functional, cell-based; settings: dose 0.03-30 µM
Outline: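 DU145 human prostate cancer cells were exposed for 24 h to compounds at 0.3, 3.0 and 30 μM, with 0.03 μM added for the reference. Viability was read by MTT and expressed as percent of vehicle control (0.1% DMSO). Values are mean + SEM of N = 3–4 independent experiments.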

[2] = biological target: Protein kinase C alpha type (Homo sapiens) (UniProt P17252); experiment: Displacement of [3H]-PDBu-from full length human recombinant PKCalpha expressed in baculovirus infected Sf9 cells incubated for 10 mins by microbeta liquid scintillation counter analysis; settings: filed as agonist, dose 1-30 µM
[3] = system: Fibroblast of cardiac tissue; experiment: Effect on PKCdelta expression level in neonatal mouse Cardiac fibroblast cells at 10 uM measured for 24 hrs by Western blot analysis; format: functional, cell-based
Outline: (§1)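 Neonatal mouse cardiac fibroblasts were treated with 10 μM compound for 24 h and then lysed. Total protein was extracted, and PKCα, -δ and -ϵ levels were analysed by Western blotting. Levels were normalized to vehicle control (0.1% DMSO). Values are mean + SEM of N = 3 independent experiments.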

Cardiac fibroblast = experiment: Inhibition of PKC-mediated ERK1/2 phosphorylation in neonatal mouse Cardiac fibroblast cells incubated for 30 mins in presence of PKC inhibitor Go6983 by Alphalisa analysis; format: cell-based
Outline: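 Neonatal mouse cardiac fibroblasts were pretreated, or not, with the PKC inhibitor Gö6983 (1 μM). Cells were then exposed for 30 min to compounds at 10 μM (PMA at 10 nM). Total and phospho-ERK1/2 in lysates were quantified by Alpha technology and normalized to DMSO control. Values are mean + SEM (N = 3), analysed by randomized block ANOVA with Dunnett's post hoc test.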

[4] = system: Fibroblast of cardiac tissue; experiment: Effect on PKCepsilon expression level in neonatal mouse Cardiac fibroblast cells at 10 uM measured for 24 hrs by Western blot analysis; format: functional, cell-based
Outline: as §1

[5] = system: Fibroblast of cardiac tissue; experiment: Effect on PKCalpha expression level in neonatal mouse Cardiac fibroblast cells at 10 uM measured for 24 hrs by Western blot analysis; format: functional, cell-based
Outline: as §1

SMILES	Activity [1]	Activity (DU-145)	Activity [2]	Activity [3]	inhibition (Cardiac fibroblast)	Activity [4]	Activity [5]
O=C(OCc1cccc(C(F)(F)F)c1)c1cc(CO)cc(C(=O)OCc2cccc(C(F)(F)F)c2)n1	inactive	inactive					
CCCCC(CC)OC(=O)c1cc(CO)cc(C(=O)OC(CC)CCCC)n1 (stereo unspecified)		inactive	Dose-Dependent Effect	inactive			
O=C(OCc1cccc(C(F)(F)F)c1)c1cc(CO)cc(C(=O)OCc2cccc(C(F)(F)F)c2)c1				inactive	Active	inactive	inactive
CN(Cc1cccc(C(F)(F)F)c1)C(=O)c1cc(CO)cc(C(=O)N(C)Cc2cccc(C(F)(F)F)c2)n1		inactive	Dose-Dependent Effect	inactive	Active	inactive	inactive
CCCCCCCCNC(=O)c1cc(CO)cc(C(=O)NCCCCCCCC)n1		inactive					
